The values below come from ChEMBL document CHEMBL3352644, “Selenadiazole derivatives as potent thioredoxin reductase inhibitors that enhance the radiosensitivity of cancer cells” (Eur J Med Chem, 2014).

Active and inactive are the calls of the source. No cut-off for these calls is given here.

Experiment [1] has as its system A-375. Kind of experiment: Induction of cell shrinkage in human A375 cells pre-treated with 20 uM p38 inhibitor […] for 1 hr followed by 8 ug/mL compound exposure for 18 hrs by microscopy. The experiment is classed as functional, cell-based. A digest of the protocol:
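A375 cells pretreated 1 h with […] JNK inhibitor SP600125 or p38 inhibitor SB203580, then given […] compound for 18 h. Morphology imaged.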

The subject of experiment [2] is A-375. Kind of experiment: Induction of cell cycle arrest in human A375 cells assessed as accumulation at G2/M phase at 4 ug/mL incubated for 6 hrs followed by irradiation with 8 Gy X-ray at 37 degC for 12 hrs by propidium iodide staining based flow cytometry (reference value: 47.2%). The class given is functional. An outline of the steps:
(§1)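 A375 cells treated at 10 or 4 µg/ml for 6 h, given 0 or 8 Gy X-ray, then 12 h more. Trypsinized, washed in PBS, fixed overnight in ice-cold 75% ethanol at −20 °C. Stained with propidium iodide, 30 min at 37 °C in the dark; DNA content and sub-G1 population read by flow cytometry.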

The subject of experiment [3] is A-375. Kind of experiment: Induction of apoptosis in human A375 cells assessed as caspase 8 activation at 2 ug/mL incubated for 18 hrs by fluorometric assay. The class given is functional, cell-based. A digest of the protocol: (§2)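 Cells seeded at 1 × 10⁶ per 10 cm dish and treated with 2 µg/ml alone or with 8 Gy X-ray for 18 h total. RIPA lysates clarified by spinning at 12,000 rpm for 5 min; 80 µg protein given Ac-DEVD-AMC (caspase-3), Ac-IETD-AMC (caspase-8) or Ac-LEHD-AMC (caspase-9). Incubated 2 h at 37 °C in the dark; fluorescence at 380/440 nm.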

Experiment [4] concerns A-375. Kind of experiment: Induction of cell morphological changes in human A375 cells incubated for 6 hrs followed by irradiation with 8 Gy X-ray at 37 degC for 12 hrs by microscopy. The experiment is classed as functional, cell-based.
For experiment [5], the target named is Thioredoxin reductase (Homo sapiens) (UniProt Q16881+Q9NNW7+Q86VQ6). Kind of experiment: Inhibition of TrxR antioxidant enzyme activity in human A375 cells at 2 ug/mL after 18 hrs by insulin reduction assay. The settings on record: A-375. The experiment is classed as cell-based.
For experiment [6], the system named is A-375. Kind of experiment: Induction of cell cycle arrest in human A375 cells assessed as accumulation at S phase at 4 ug/mL incubated for 18 hrs by propidium iodide staining based flow cytometry (reference value: 37.2%). The class given is functional. An outline of the steps: as §1
Experiment [7] concerns the target MAP kinase p38 (Homo sapiens) (UniProt O15264+Q15759+Q16539+P53778). Kind of experiment: Induction of p38 phosphorylation in human A375 cells at 4 ug/mL incubated for 6 hrs followed by irradiation with 8 Gy X-ray at 37 degC for 12 hrs by Western blotting method. The experiment is classed as cell-based. The settings on record: A-375. An outline of the steps:
(§3)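 A375 cells given […] for 6 h, then 0 or 8 Gy X-ray at 1.5 Gy/min and 12 h further culture. Lysis in ice-cold RIPA, pH 7.4, with protease and phosphatase inhibitors; protein by BCA. […] protein per lane on SDS-PAGE, transferred to nitrocellulose. Blocked in 5% milk/TBST. Primary 1:1000, 10 h, 4 °C; HRP secondary 1:2000, 1.5 h.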

Experiment [8] concerns A-375. Kind of experiment: Induction of apoptosis in human A375 cells assessed as caspase 8 activation at 2 ug/mL incubated for 6 hrs followed by irradiation with 8 Gy X-ray at 37 degC for 12 hrs by fluorometric assay. The class given is functional, cell-based. An outline of the steps:
as §2

Experiment [9] has as its system A-375. Kind of experiment: Induction of apoptosis in human A375 cells assessed as caspase 3 activation at 2 ug/mL incubated for 18 hrs by fluorometric assay. The experiment is classed as functional, cell-based. A digest of the protocol: as §2
Experiment [10] concerns the target c-Jun N-terminal kinase, JNK (Homo sapiens) (UniProt P45983+P53779+P45984). Kind of experiment: Induction of JNK phosphorylation in human A375 cells at 4 ug/mL incubated for 6 hrs followed by irradiation with 8 Gy X-ray at 37 degC for 12 hrs by Western blotting method. The class given is cell-based. The settings on record: A-375. A digest of the protocol: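 A375 cells pretreated 6 h with compound at 4 µg/ml, given 0 or 8 Gy X-ray, then incubated 12 h more. Lysed in RIPA buffer, pH 7.4, with protease and phosphatase inhibitors; 50 µg protein run on SDS-PAGE and blotted to nitrocellulose. Blocked in 5% milk; primary antibodies 1:1000, 10 h at 4 °C; HRP secondary 1:2000.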

Experiment [11] relates to A-375. Kind of experiment: Induction of apoptosis in human A375 cells assessed as caspase PARP cleavage at 2 ug/mL incubated for 18 hrs by Western blotting method. The experiment is classed as functional, cell-based. A digest of the protocol:
(§4)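 A375 cells treated with 2 µg/ml alone or with 8 Gy X-ray (6 h pretreatment, then 12 h; 18 h total). RIPA lysates (50 µg protein) run on SDS-PAGE and immunoblotted for caspases and PARP cleavage. Reprobed for β-actin as loading control.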

Experiment [12] concerns A-375. Kind of experiment: Induction of ROS generation in human A375 cells at 4 ug/mL […] by DCF and DHE dye based fluorescence assay. The class given is functional, cell-based.
The test system of experiment [13] is A-375. Kind of experiment: Induction of ROS generation in human A375 cells at 4 ug/mL incubated for 6 hrs followed by irradiation with 8 Gy X-ray at 37 degC for 12 hrs by DCF and DHE dye based fluorescence assay. The class given is functional, cell-based. A digest of the protocol:
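A375 cells (4 × 10⁴/well) cultured 24 h, then treated 6 h at 8 or 16 µg/ml or at 2 or 4 µg/ml, and given 0 or 8 Gy X-ray. Loaded with H₂DCF or DHE for 30 min at 37 °C in the dark. Fluorescence read at 485/535 nm (DCF) or 480/610 nm (DHE); % of control.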

Experiment [14] has as its system A-375. Kind of experiment: Reduction in Bid expression in human A375 cells at 4 ug/mL incubated for 6 hrs followed by irradiation with 8 Gy X-ray at 37 degC for 12 hrs by Western blotting method. The class given is functional, cell-based. An outline of the steps: as §3
Experiment [15] relates to A-375. Kind of experiment: Induction of apoptosis in human A375 cells assessed as caspase 9 activation at 2 ug/mL incubated for 6 hrs followed by irradiation with 8 Gy X-ray at 37 degC for 12 hrs by Western blotting method. The class given is functional, cell-based. An outline of the steps: as §4
Experiment [16] has as its system A-375. Kind of experiment: Induction of ROS generation in human A375 cells at 2 ug/mL […] by DCF and DHE dye based fluorescence assay. The class given is functional, cell-based.
In experiment [17] the test system is A-375. Kind of experiment: Reduction in Trx expression in human A375 cells at 2 ug/mL after 18 hrs by Western blotting method. The experiment is classed as functional, cell-based.
The test system of experiment [18] is A-375. Kind of experiment: Induction of apoptosis in human A375 cells assessed as caspase 3 activation at 2 ug/mL incubated for 6 hrs followed by irradiation with 8 Gy X-ray at 37 degC for 12 hrs by fluorometric assay. The experiment is classed as functional, cell-based. A digest of the protocol:
as §2

The test system of experiment [19] is A-375. Kind of experiment: Induction of cell cycle arrest in human A375 cells assessed as accumulation at G2/M phase at 4 ug/mL incubated for 18 hrs by propidium iodide staining based flow cytometry (reference value: 13.9%). The experiment is classed as functional. An outline of the steps: as §1
Experiment [20] deals with A-375. Kind of experiment: Induction of cell morphological changes in human A375 cells pre-treated with 20 uM p38 inhibitor […] for 1 hr followed by 8 ug/mL compound exposure for 18 hrs. The experiment is classed as functional, cell-based.
In experiment [21] the test system is A-375. Kind of experiment: Induction of apoptosis in human A375 cells assessed as caspase 8 activation at 2 ug/mL incubated for 6 hrs followed by irradiation with 8 Gy X-ray at 37 degC for 12 hrs by Western blotting method. The experiment is classed as functional, cell-based. A digest of the protocol: as §4
The subject of experiment [22] is A-375. Kind of experiment: Induction of cell cycle arrest in human A375 cells assessed as accumulation at S phase at 4 ug/mL incubated for 6 hrs followed by irradiation with 8 Gy X-ray at 37 degC for 12 hrs by propidium iodide staining based flow cytometry (reference value: 7.9%). The experiment is classed as functional. A digest of the protocol: as §1

`COc1cc(-c2nc3cc(-c4ccc5n[se]nc5c4)ccc3[nH]2)cc(OC)c1OC`: the outcome in the experiment on A-375 [1] and with A-375 [20] was inactive. In addition, the Activity stood at 22.1% with A-375 [2], 34% in the experiment with A-375 [6], 44.4% in the experiment with A-375 [19] and 30.6% with A-375 [22]. The result (with A-375 [3]; with A-375 [4]; in experiment [7]; in the experiment on A-375 [8]; in the experiment on A-375 [9]; in [10]) was Active. Besides, the result in the experiment on A-375 [11], with A-375 [12], with A-375 [13], with A-375 [14], in the experiment with A-375 [15] and in the experiment on A-375 [16] was Active. Further, the outcome in the experiment on A-375 [17], in the experiment on A-375 [18] and in the experiment on A-375 [21] was Active. In experiment [5], the inhibition entry is “Active”.
